This is a sample that favours compounds with a hit; in the whole collection about 2.5% have one here.
ABCG2 inh – inhibitors of human ABCG2 transporter, ABCB1 counter-screen; AID 1325; Q9UNQ0; inhibition, % at 6.6 µM; 190,000 compounds, 0.1% hits; IgMXP3 cells, JC-1 efflux, flow cytometry;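 active = inhibition above 80%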;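 also: 0% = DMSO and 100% = nicardipine control wells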
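test system = two drug-resistant human cell lines, ABCG2 and ABCB1 | amount = 3 million cells/mL final, two lines in 1:1 ratio | reagent = JC-1 transporter substrate | doses = one concentration, 6.6 µM final | incubation = 10 min at 25 °C | signal = flow cytometric JC-1 green MFI at 530 nm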
MEKK3 PB1 HTS – raises or lowers MEK5 binding to the human MEKK3 PB1 domain; Q99759; bead-based flow cytometry, Alexa488-MEK5 binding to MEKK3; actives lie on both sides; 0 = blocked by unlabeled MEK5, 100 = vehicle; AID 1529; binding response (% of control), % at 10 µM; 290,000 compounds, 1.4% hits;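 active = binding response more than 3 SD above or below the average of its plate-row segment, actives on both sides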;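 also: Alexa488 bead fluorescence after subtracting the streptavidin-only scavenger bead signal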
Efflux pump mplx – blocks antifungal efflux pumps in multiplex yeast assay; 330,000 compounds, 0.44% hits; inhibition, % at 10 µM; S. cerevisiae Candida pump triplex, Nile Red efflux;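 active = plate passing quality check with inhibition over a set limit, or well fluorescence over plate mean plus 4 SD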;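 also: Nile Red retained in pooled yeast measured as flow cytometry median fluorescence; 0% = buffer negative control and 100% = Enniatin B positive control; higher means more Nile Red kept so more efflux inhibition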
MEKK2 mut-MEK5 – signal of MEK5 binding to mutant human MEKK2 PB1 domain; bead flow cytometry, Alexa488-MEK5 binding to MEKK2 mutant; AID 1530; percent response, % at 10 µM; 290,000 compounds, 0.35% hits; in the data active = percent response above about 24%, passing the limit was not always enough
ABCB1 inh – blocks JC-1 efflux by human ABCB1 transporter | P08183 | CCRF-Adr cells, flow cytometry | inhibition, % at 6.6 µM | 190,000 compounds, 0.067% hits | AID 1326; in the data active = inhibition above about 40%;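 also: 0% = vehicle and 100% = reference inhibitor; higher value means more JC-1 retained so stronger ABCB1 efflux block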
MEKK2 WT-MEK5 – raises or lowers MEK5 binding to wildtype human MEKK2 PB1 domain; Q9Y2U5; bead flow cytometry, Alexa488-MEK5 binding to MEKK2 WT; actives lie on both sides; binding response (% of control), % at 10 µM; 290,000 compounds, 1.1% hits; AID 1531; in the data active = binding response below about 67% or above about 130%
MEKK2wt confirm – raises or lowers MEK5 binding to wildtype human MEKK2, retest; shares compounds with MEKK3 PB1 HTS; bead flow cytometry, Alexa488-MEK5 binding to MEKK2 WT; actives lie on both sides; binding response (% of control), % at 10 µM; 5,900 compounds, 2.4% hits; AID 1892; in the data active = binding response below about 16% or above about 210%; inactive = in between
MEKK2mut-MEK5 – signal of MEK5 binding to mutant human MEKK2, retest; shares compounds with MEKK3 PB1 HTS; bead flow cytometry, Alexa488-MEK5 binding to MEKK2 mutant; percent response, % at 10 µM; 5,900 compounds, 2% hits; AID 1893; in the data active = percent response mostly above about 71%, no sharp cut-off; inactive = mostly below about 38%;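 also: higher means compound restores mutant binding toward wildtype level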
MEKK3 confirm – MEKK3-MEK5 PB1 inhibition, single concentration confirmation; bead flow cytometry, Alexa488-MEK5 binding to MEKK3; active compounds read low; 5,900 compounds, 1.8% hits; binding response (% of control), % at 10 µM; shares compounds with MEKK3 PB1 HTS;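 active = binding response below 72% of control, or above a set upper limit, though filed actives all read lower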;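 also: 100% = DMSO only wells and 0% = binding blocked by excess unlabeled MEK5; lower values mean stronger disruption of MEK5 binding to MEKK3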
Starred values were filed as active, the others as inactive; x = no result given; [ ] = another dose, or the depositor's remark.

SMILES	ABCG2 inh	MEKK3 PB1 HTS	Efflux pump mplx	MEKK2 mut-MEK5	ABCB1 inh	MEKK2 WT-MEK5	MEKK2wt confirm	MEKK2mut-MEK5	MEKK3 confirm
O=C(CN1C(=O)NC2(CCCCCC2)C1=O)N1CCC(Cc2ccccc2)CC1	2	3.0*[inhibitor]	0	-1	0	3.0*[inhibitor]	99	-4	96
CC1CCCC(NC(=O)COC(=O)c2sc3ccccc3c2Cl)C1C (centres undefined)	-3	135*	0	1	-1	110	99	0	100
COc1cccc(-c2noc(-c3ccc(Cl)nc3)n2)c1	8	102	0	-7	0	98	x	x	x
Cc1ccc(C(=O)CC(C(=O)O)n2cnc([N+](=O)[O-])n2)cc1 (centres undefined)	-1	49*[inhibitor]	0	-14	0	55	106	2	104
COc1ccc(NS(=O)(=O)c2cc(C(=O)N3CCC3)ccc2C)cc1	x	x	0	x	x	x	x	x	x
CCN(CC)CCN(C(=O)c1ccc2ccccc2c1)c1nc2cc3c(cc2s1)OCO3	x	105	0	21	x	135*	116	5	100
CCN(CC(=O)NC(C)(C)C)C(=O)CCl	-2	136*	0	0	0	104	99	-2	99
CCOC(=O)/C(=N\Nc1ccc(Cl)cc1)c1csc(Nc2ccccc2)n1	0	109	0	8	0	135*	134	10	105
O=C(NCCc1ccccc1)c1c(O)c2cccc3c2n(c1=O)CC3	0	97	0	11	0	98	x	x	x
O=[N+]([O-])c1ccccc1CN1CCN(c2ncccn2)CC1	x	106	0	4	x	105	x	x	x
Cc1ccc(C)c(NC(=O)c2ccc(S(=O)(=O)C(F)F)cc2)c1	1	132*	0	1	1	109	99	-3	101
CC1(C)CC(=O)C(C=NCCN2CCN(C(=S)Nc3ccccc3)CC2)=C(O)C1	1	3.0*[inhibitor]	0	-14	0	3.0*[inhibitor]	102	5	103
Cn1c(=O)c([N+](=O)[O-])c(NCCc2ccccc2)c2ccccc21	12	129*	0	1	2	106	105	5	107
Cc1cccc(N2CCN(S(=O)(=O)c3cccc4nonc34)CC2)c1C	6	98	0	-2	0	101	x	x	x
CC(Oc1ccc(C(=O)NCCc2ccccc2)cc1)C(=O)O (centres undefined)	0	106	0	-1	0	99	x	x	x
COc1ccccc1CN1C[C@@H]2C[C@@H](c3cccc(C)c3)N3CCC[C@@]23C1=O	14	104	0	6	1	100	x	x	x
O=C(CCCOc1ccccc1)NCCc1nc2ccccc2[nH]1	7	74*[inhibitor]	0	-6	1	87	106	5	101
COc1cc2c(cc1NC(=O)Nc1cccc(C)c1)oc1ccccc12	-1	106	0	30*	0	150*	6.0*[inhibitor]	41	101
CCc1nnc(NC(=O)CCC(=O)NC2CCCc3ccccc32)s1 (centres undefined)	0	102	0	-1	0	97	x	x	x
COc1cc(OC)c(NC(=O)c2sc3ncn(CC(=O)N4CCOCC4)c(=O)c3c2C)cc1Cl	x	104	0	1	x	101	x	x	x
O=C(COc1ccc(F)cc1)N1CCCc2ccccc21	x	100	0	0	x	102	x	x	x
O=c1c2sccc2nc(SCc2ccc([N+](=O)[O-])cc2)n1Cc1ccccn1	14	63*[inhibitor]	0	1	7	96	100	-1	104
COc1ccc2oc(=O)c(C(=O)N3CCN(C(=O)c4ccco4)CC3)cc2c1	x	102	0	-1	x	102	x	x	x
